Data reported in ChEMBL document CHEMBL4118248, “Small Molecule Proprotein Convertase Subtilisin/Kexin Type 9 (PCSK9) Inhibitors: Hit to Lead Optimization of Systemic Agents” (J Med Chem, 2018).

Columns and labels:
[1] = target: 80S Ribosome; assay: Binding affinity to 80S ribosome in human HuH7 cells harboring pCMV-truncated human PCSK9 (1 to 152 residues)-proLuc assessed as inhibition of PCSK9 mRNA translation after overnight incubation by luciferase reporter gene assay; type: cell-based; details: huh-7
Outline: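 Huh7 cells stably carry human PCSK9 prodomain (aa 1-152) fused to firefly luciferase (aa 2-550) in pcDNA3.1, kept under 900 µg/mL Geneticin. Plated 10,000/well in phenol red-free DMEM/10% FBS and left 4 h, then compound added (top final 20 µM, 0.5% DMSO). Incubated overnight at 37 °C, luminescence read with SteadyGlo.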

[2] = tested on: Rattus norvegicus; assay: Toxicity in Crl:CD(SD) rat assessed as discolored/mottled liver at 50 mg/kg/day, po daily via gavage for 14 days measured on day 15 post last dose; type: organism-based; details: in vivo, 336 h
Outline: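 Male rats, 5 per group, given vehicle or compound at 50 mg/kg/day by oral gavage for 14 days. Mortality, clinical signs and hematology monitored throughout. Necropsy on day 15 with microscopy of bone marrow, ileum, duodenum, jejunum and liver. Toxicokinetics at 1, 3, 6 and 24 h post-dose on day 14.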

[3] = tested on: Rattus norvegicus; assay: Toxicity in Crl:CD(SD) rat at 15 mg/kg/day, po daily via gavage for 14 days; type: organism-based; details: in vivo, 336 h
[4] = Cytotoxicity against human CD34-positive hematopoietic progenitor cells assessed as reduction in cell viability after 72 hrs by CellTiter-Glo assay; type: cell-based
[5] = Total plasma concentration in Crl:CD(SD) rat at 15 mg/kg/day, po daily via gavage for 14 days measured on day 14 post last dose up to 24 hrs; type: ADME, organism-based; details: in vivo
[6] = tested on: Rattus norvegicus; assay: Toxicity in Crl:CD(SD) rat assessed as decrease in WBC at 50 mg/kg/day, po daily via gavage for 14 days measured on day 15 post last dose relative to control; type: organism-based; set-up: scale not given: the % may be the effect or the level left; details: in vivo, 336 h
[7] = Lipophilicity, log D of the compound by shake flask method; type: physicochemical; details: octanol/water
Outline: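 LogD measured by the shake-flask method.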

[8] = tested on: IEC-6; assay: Cytotoxicity against rat IEC-6 cells assessed as reduction in cell viability after 3 days by CellTiter-Glo assay; type: cell-based; details: IEC-6, 72 h
Outline: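 Rat intestinal epithelial IEC-6 cells; viability read by CellTiter-Glo ATP luminescence.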

[9] = tested on: Rattus norvegicus; assay: Reduction in total cholesterol level in Crl:CD(SD) rat at 50 mg/kg/day, po daily via gavage for 14 days measured on day 15 post last dose relative to control; type: functional; set-up: scale not given: the % may be the effect or the level left
[10] = tested on: Rattus norvegicus; assay: Toxicity in Crl:CD(SD) rat assessed as decrease in lymphocytes at 50 mg/kg/day, po daily via gavage for 14 days measured on day 15 post last dose relative to control; type: organism-based; set-up: scale not given: the % may be the effect or the level left; details: in vivo, 336 h
[11] = target: 80S Ribosome; assay: Binding affinity of [3H]PF-06446846 to human 80S ribosome
[12] = tested on: Bone marrow cell; assay: Cytotoxicity against rat bone marrow cells assessed as reduction in cell viability after 72 hrs by CellTiter-Glo assay; type: cell-based
[13] = tested on: Rattus norvegicus; assay: Reduction in LDL cholesterol level in Crl:CD(SD) rat at 50 mg/kg/day, po daily via gavage for 14 days measured on day 15 post last dose relative to control; type: functional; set-up: scale not given: the % may be the effect or the level left
[14] = target: 80S Ribosome; assay: Binding affinity to 80S ribosome in human HuH7 cells assessed as inhibition of PCSK9 mRNA translation after overnight incubation by ELISA; type: cell-based; details: huh-7
Outline: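 Huh7 cells kept in high-glucose DMEM, 10% BSA-free FBS, 2 mM L-glutamine, pen/strep at 37 °C, 5% CO2. Plated 7,500/well with compound or vehicle and incubated overnight (16-20 h). Secreted PCSK9 in the medium read by AlphaLISA: two antibodies to different mature-PCSK9 epitopes, biotinylated antibody 3 nM final, acceptor beads 10 µg/mL, 0.5 h rt; streptavidin donor beads 40 µg/mL, 1 h rt.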

[15] = tested on: Rattus norvegicus; assay: Toxicity in Crl:CD(SD) rat assessed as decrease in monocytes at 50 mg/kg/day, po daily via gavage for 14 days measured on day 15 post last dose relative to control; type: organism-based; set-up: scale not given: the % may be the effect or the level left; details: in vivo, 336 h
[16] = target: Cytochrome P450 2C9 (Homo sapiens, UniProt P11712); assay: Inhibition of CYP2C9 (unknown origin); type: ADME
Outline: (§1)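 Inhibition of CYP1A2, 2D6, 2C9 and 3A4 reported as IC50, or as percent inhibition at 3 µM.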

[17] = tested on: Rattus norvegicus; assay: Toxicity in Crl:CD(SD) rat assessed as decrease in eosinophils at 50 mg/kg/day, po daily via gavage for 14 days measured on day 15 post last dose relative to control; type: organism-based; set-up: scale not given: the % may be the effect or the level left; details: in vivo, 336 h
[18] = Intrinsic clearance in rat liver microsomes; type: ADME, microsome; details: read-out: CLH
[19] = Apparent permeability in RRCK cells; type: ADME, cell-based, Canis lupus familiaris, MDCKII-LE; details: dog, MDCK
Outline: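 Passive permeability measured in RRCK cells, a modified Madin-Darby canine kidney line; Papp reported in 10^-6 cm/s.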

[20] = target: Cytochrome P450 2D6 (Homo sapiens, UniProt P10635); assay: Inhibition of CYP2D6 (unknown origin); type: ADME; outline: as §1
[21] = Intrinsic clearance in human liver microsomes; type: ADME, microsome; details: read-out: CLH
[22] = target: Cytochrome P450 3A4 (Homo sapiens, UniProt P08684); assay: Inhibition of CYP3A4 (unknown origin); type: ADME; outline: as §1
[23] = tested on: Rattus norvegicus; assay: Toxicity in Crl:CD(SD) rat assessed as decrease in hematocrit and hemoglobin level at 50 mg/kg/day, po daily via gavage for 14 days measured on day 15 post last dose relative to control; type: organism-based; set-up: scale not given: the % may be the effect or the level left; details: in vivo, 336 h
[24] = Permeability from apical to basolateral side in MDCK cells harboring MDR1; type: ADME, cell-based, Canis lupus familiaris; details: dog, read-out: permeability
Outline: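 Bidirectional permeability across MDR1-transfected MDCK monolayers, apical-to-basolateral and basolateral-to-apical; Papp reported in 10^-6 cm/s.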

[25] = tested on: Rattus norvegicus; assay: Toxicity in Crl:CD(SD) rat assessed as decrease in helper T cells at 50 mg/kg/day, po daily via gavage for 14 days measured on day 15 post last dose relative to control; type: organism-based; set-up: scale not given: the % may be the effect or the level left; details: in vivo, 336 h
[26] = tested on: Rattus norvegicus; assay: Toxicity in Crl:CD(SD) rat assessed as decrease in absolute maturing erythroid cells at 50 mg/kg/day, po daily via gavage for 14 days measured on day 15 post last dose relative to control; type: organism-based; set-up: scale not given: the % may be the effect or the level left; details: in vivo, 336 h
[27] = tested on: Rattus norvegicus; assay: Toxicity in Crl:CD(SD) rat assessed as decrease in total nucleated cell count at 50 mg/kg/day, po daily via gavage for 14 days measured on day 15 post last dose relative to control; type: organism-based; set-up: scale not given: the % may be the effect or the level left; details: in vivo, 336 h
[28] = tested on: Rattus norvegicus; assay: Toxicity in Crl:CD(SD) rat assessed as decrease in total erythroid cells at 50 mg/kg/day, po daily via gavage for 14 days measured on day 15 post last dose relative to control; type: organism-based; set-up: scale not given: the % may be the effect or the level left; details: in vivo, 336 h
[29] = tested on: Rattus norvegicus; assay: Toxicity in Crl:CD(SD) rat assessed as decrease in B cells at 50 mg/kg/day, po daily via gavage for 14 days measured on day 15 post last dose relative to control; type: organism-based; set-up: scale not given: the % may be the effect or the level left; details: in vivo, 336 h
[30] = tested on: Rattus norvegicus; assay: Toxicity in Crl:CD(SD) rat assessed as decrease in proliferating erythroid cells at 50 mg/kg/day, po daily via gavage for 14 days measured on day 15 post last dose relative to control; type: organism-based; set-up: scale not given: the % may be the effect or the level left; details: in vivo, 336 h
[31] = tested on: Rattus norvegicus; assay: Toxicity in Crl:CD(SD) rat assessed as decrease in basophils at 50 mg/kg/day, po daily via gavage for 14 days measured on day 15 post last dose relative to control; type: organism-based; set-up: scale not given: the % may be the effect or the level left; details: in vivo, 336 h
[32] = tested on: Rattus norvegicus; assay: Toxicity in Crl:CD(SD) rat assessed as decrease in total T cells at 50 mg/kg/day, po daily via gavage for 14 days measured on day 15 post last dose relative to control; type: organism-based; set-up: scale not given: the % may be the effect or the level left; details: in vivo, 336 h

Cytochrome P450 2D6, sequence (P10635 whole entry): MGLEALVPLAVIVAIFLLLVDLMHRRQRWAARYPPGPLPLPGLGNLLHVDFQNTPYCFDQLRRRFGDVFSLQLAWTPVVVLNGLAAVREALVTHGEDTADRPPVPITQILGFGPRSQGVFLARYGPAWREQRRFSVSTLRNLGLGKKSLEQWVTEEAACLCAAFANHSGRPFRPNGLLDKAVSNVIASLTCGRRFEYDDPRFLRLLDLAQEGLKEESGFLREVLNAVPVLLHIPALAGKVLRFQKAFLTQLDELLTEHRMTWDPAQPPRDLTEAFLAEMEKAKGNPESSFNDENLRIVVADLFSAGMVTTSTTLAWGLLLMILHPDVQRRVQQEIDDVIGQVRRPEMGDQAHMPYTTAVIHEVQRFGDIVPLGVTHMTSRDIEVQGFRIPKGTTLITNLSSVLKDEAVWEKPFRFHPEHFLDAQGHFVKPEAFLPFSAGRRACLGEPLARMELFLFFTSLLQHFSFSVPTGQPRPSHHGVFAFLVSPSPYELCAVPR
Cytochrome P450 3A4, sequence (P08684 whole entry): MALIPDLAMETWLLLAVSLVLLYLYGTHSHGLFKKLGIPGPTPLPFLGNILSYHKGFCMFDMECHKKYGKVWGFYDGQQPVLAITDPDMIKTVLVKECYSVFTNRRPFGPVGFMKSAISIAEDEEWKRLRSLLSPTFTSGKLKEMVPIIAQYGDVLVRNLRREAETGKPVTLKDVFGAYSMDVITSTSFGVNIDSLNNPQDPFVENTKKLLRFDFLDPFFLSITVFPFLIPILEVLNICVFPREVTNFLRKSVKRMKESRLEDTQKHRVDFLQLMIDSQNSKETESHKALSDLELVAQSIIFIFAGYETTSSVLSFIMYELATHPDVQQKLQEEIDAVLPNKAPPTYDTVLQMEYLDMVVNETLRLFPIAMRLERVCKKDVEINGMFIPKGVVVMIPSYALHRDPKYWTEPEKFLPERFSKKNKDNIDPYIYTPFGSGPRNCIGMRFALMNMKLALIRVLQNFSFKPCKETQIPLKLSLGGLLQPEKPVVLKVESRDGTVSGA
Cytochrome P450 2C9, sequence (P11712 whole entry): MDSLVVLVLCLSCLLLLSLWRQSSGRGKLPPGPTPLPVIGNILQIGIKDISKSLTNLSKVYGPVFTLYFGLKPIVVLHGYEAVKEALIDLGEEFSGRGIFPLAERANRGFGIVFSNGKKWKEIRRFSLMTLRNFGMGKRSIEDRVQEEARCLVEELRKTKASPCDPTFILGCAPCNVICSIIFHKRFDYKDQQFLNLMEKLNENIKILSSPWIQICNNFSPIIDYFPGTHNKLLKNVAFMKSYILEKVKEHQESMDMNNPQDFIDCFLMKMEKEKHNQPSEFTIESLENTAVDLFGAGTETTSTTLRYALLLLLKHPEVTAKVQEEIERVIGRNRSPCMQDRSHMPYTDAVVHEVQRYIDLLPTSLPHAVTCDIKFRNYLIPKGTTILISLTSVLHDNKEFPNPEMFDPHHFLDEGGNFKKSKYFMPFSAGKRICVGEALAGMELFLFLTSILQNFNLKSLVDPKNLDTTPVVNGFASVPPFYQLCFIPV

## O=C(c1ccc(-n2nnc3cccnc32)cc1)N(c1ncccc1Cl)[C@@H]1CCCNC1
[1]
  IC50: 0.38 µM
[2]
  Activity: Toxic
[3]
  NOAEL: 478 nM
[4]
  IC50: 2.7 µM
[5]
  concentration: 2.42 µM
[6]
  Activity: 52%
[7]
  logD: 0.8
[8]
  IC50: > 20 µM
[9]
  Activity: 30%
[10]
  Activity: 54%
[11]
  Ki: 7 µM
[12]
  IC50: 1.2 to 2.9 µM
[13]
  Activity: 58%
[14]
  IC50: 0.82 µM
[15]
  Activity: 63%
[16]
  IC50: > 30 µM
[17]
  Activity: 54%
[18]
  microsomal CLint: 18.2 µL/min/mg
[19]
  Papp: 150 nm/s
[20]
  IC50: > 30 µM
[21]
  microsomal CLint: 9.7 µL/min/mg
[22]
  IC50: > 30 µM
[23]
  Activity: 9 to 10%
[24]
  Papp A→B: 15 nm/s
[25]
  Activity: 54%
[26]
  Activity: 48%
[27]
  Activity: 30%
[28]
  Activity: 46%
[29]
  Activity: 58%
[30]
  Activity: 32.9%
[31]
  Activity: 100%
[32]
  Activity: 54%
